Peptide text beside a SMILES is read from it.
Experiments:
Assay type in all cases: cell-based, human
[1] = tested on: PDO-S (ICC patient-derived organoid); assay: Drug sensitivity experiment of organoids; conditions: by IC50, 24 h, CellTiter-Glo
[2] = tested on: PDO-K (ICC patient-derived organoid); assay: Drug sensitivity experiment of organoids; conditions: by IC50, 24 h, CellTiter-Glo; for overall sensitivity of the three PDOs: overall across PDO-K, PDO-S and PDO-L
HIBEpiC cells = assay: Membrane potential; conditions: 1 x 10^5 cells/mL, peptide 2.5, 5, 10, 20 µM, 1 h
Procedure, shortened: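 A cell suspension at 1 × 10^5 cells/mL was incubated 1 h with peptide at 0 (control), 2.5, 5, 10 or 20 µM. The mixture was then loaded into a folded capillary cell, and zeta potential was read on a NanoZetasizer.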

[3] = tested on: PDO-L (ICC patient-derived organoid); assay: Drug sensitivity experiment of organoids; conditions: by IC50, 24 h, CellTiter-Glo

SMILES	rank of therapeutic effect among the drugs, PDO-S [1]	rank of therapeutic effect among the drugs, PDO-K [2]	overall sensitivity of the three PDOs [2]	change of zeta potential of normal cells after peptide treatment (HIBEpiC cells)	rank of therapeutic effect among the drugs, PDO-L [3]
Nc1ccn([C@@H]2O[C@H](CO)[C@@H](O)C2(F)F)c(=O)n1 [Gemcitabine]	most effective	–	–	–	–
CC(C)C[C@H](NC(=O)[C@H](CC(C)C)NC(=O)[C@H](CCCCN)NC(=O)[C@H](CCCCN)NC(=O)[C@H](CC(C)C)NC(=O)[C@H](CC(C)C)NC(=O)[C@H](CCCCN)NC(=O)[C@H](CCCCN)NC(=O)[C@H](CC(C)C)NC(=O)[C@H](CC(C)C)NC(=O)[C@H](CCCCN)NC(=O)[C@H](CCCCN)NC(=O)[C@H](CC(C)C)NC(=O)[C@@H](N)CC(C)C)C(N)=O [KL-8] (H-LLKKLLKKLLKKLL-NH2)	–	best therapeutic effect	highest sensitivity	no statistically significant changes	best therapeutic effect
CNC(=O)c1cc(Oc2ccc(NC(=O)Nc3ccc(Cl)c(C(F)(F)F)c3)cc2)ccn1 [Sorafenib, reference compound]	–	–	lowest sensitivity	–	–

From paper PMC12217639 (Scientific Reports, 2025)
